“And” between values parts separate entries of the source, which are not always exact repeats. Equal values may be shown once.
Test system: Fibroblast
Test: Multiplex assay against human fibroblast
Format: toxicity, cell-based
Details: number of replicates 2
Summary of the method: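 Hoechst33342, BioTracker Green Microtubule Cytoskeleton Dye, MitoTracker Red and Annexin V Alexa Fluor 680 were added to live cells at seeding, and imaging on a CQ1 microscope at 37°C and 5% CO2 followed compound addition. Gating by CellPathfinder machine learning separated cells into Hoechst high-intensity objects or normal cells, then normal cells into healthy, pyknosed or fragmented nuclei, then pyknosed cells into mitotic or apoptotic. Per cents of healthy-nucleus cells are reported for the tubulin, mitochondrial-mass and membrane-permeability phenotypes.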

[1] = 12 h, 1 µM, compound concentration 1 uM
[2] = 12 h, 10 µM, compound concentration 10 uM
[3] = 24 h, 1 µM, compound concentration 1 uM
[4] = 24 h, 10 µM, compound concentration 10 uM
[5] = 48 h, 1 µM, compound concentration 1 uM
[6] = 48 h, 10 µM, compound concentration 10 uM

SMILES: Cc1ccc2c(c1CCC(=O)O)CC[C@@H](NS(=O)(=O)c1ccc(Cl)cc1)C2 [TERUTROBAN]
- Population Apoptotic (%) [1]: 25% and 43%
- Population Fragmented Nuclei (%) [1]: 8%
- Population Healthy Nuclei (%) [1]: 71% and 75%
- Population Hoechst High Intensity Objects (%) [1]: 0%
- Population Membrane Permeable-Phenotype (%) [1]: 5% and 3%
- Population Mitochondria Different-Phenotype (%) [1]: 1%
- Population Mitotic Cells (%) [1]: 74% and 56%
- Population Normal (%) [1]: 100%
- Population Pyknosed Nuclei (%) [1]: 19% and 15%
- Population Tubulin-Different-Phenotype (%) [1]: 10% and 7%
- Total Cell Count [1]: 221 and 236
- Population Apoptotic (%) [2]: 40% and 55%
- Population Fragmented Nuclei (%) [2]: 8% and 15%
- Population Healthy Nuclei (%) [2]: 69% and 67%
- Population Hoechst High Intensity Objects (%) [2]: 0%
- Population Membrane Permeable-Phenotype (%) [2]: 11% and 7%
- Population Mitochondria Different-Phenotype (%) [2]: 1% and 0%
- Population Mitotic Cells (%) [2]: 59% and 44%
- Population Normal (%) [2]: 100%
- Population Pyknosed Nuclei (%) [2]: 21% and 16%
- Population Tubulin-Different-Phenotype (%) [2]: 26% and 19%
- Total Cell Count [2]: 203 and 208
- Population Apoptotic (%) [3]: 50% and 40%
- Population Fragmented Nuclei (%) [3]: 10% and 14%
- Population Healthy Nuclei (%) [3]: 74% and 75%
- Population Hoechst High Intensity Objects (%) [3]: 0%
- Population Membrane Permeable-Phenotype (%) [3]: 1%
- Population Mitochondria Different-Phenotype (%) [3]: 1% and 0%
- Population Mitotic Cells (%) [3]: 50% and 59%
- Population Normal (%) [3]: 100%
- Population Pyknosed Nuclei (%) [3]: 14% and 10%
- Population Tubulin-Different-Phenotype (%) [3]: 9% and 3%
- Total Cell Count [3]: 219 and 249
- Population Apoptotic (%) [4]: 52% and 51%
- Population Fragmented Nuclei (%) [4]: 10% and 14%
- Population Healthy Nuclei (%) [4]: 73% and 72%
- Population Hoechst High Intensity Objects (%) [4]: 0%
- Population Membrane Permeable-Phenotype (%) [4]: 5% and 8%
- Population Mitochondria Different-Phenotype (%) [4]: 2% and 0%
- Population Mitotic Cells (%) [4]: 47% and 48%
- Population Normal (%) [4]: 100%
- Population Pyknosed Nuclei (%) [4]: 16% and 13%
- Population Tubulin-Different-Phenotype (%) [4]: 20% and 11%
- Total Cell Count [4]: 218 and 222
- Population Apoptotic (%) [5]: 70% and 77%
- Population Fragmented Nuclei (%) [5]: 13% and 14%
- Population Healthy Nuclei (%) [5]: 77% and 76%
- Population Hoechst High Intensity Objects (%) [5]: 0%
- Population Membrane Permeable-Phenotype (%) [5]: 5% and 2%
- Population Mitochondria Different-Phenotype (%) [5]: 0%
- Population Mitotic Cells (%) [5]: 30% and 22%
- Population Normal (%) [5]: 100%
- Population Pyknosed Nuclei (%) [5]: 8%
- Population Tubulin-Different-Phenotype (%) [5]: 7% and 1%
- Total Cell Count [5]: 225 and 259
- Population Apoptotic (%) [6]: 62% and 38%
- Population Fragmented Nuclei (%) [6]: 8% and 16%
- Population Healthy Nuclei (%) [6]: 79% and 77%
- Population Hoechst High Intensity Objects (%) [6]: 0%
- Population Membrane Permeable-Phenotype (%) [6]: 6% and 3%
- Population Mitochondria Different-Phenotype (%) [6]: 1% and 0%
- Population Mitotic Cells (%) [6]: 37% and 61%
- Population Normal (%) [6]: 100%
- Population Pyknosed Nuclei (%) [6]: 12% and 5%
- Population Tubulin-Different-Phenotype (%) [6]: 12%
- Total Cell Count [6]: 230 and 225

SMILES: COc1cc(Nc2cnc(C#N)c(O[C@H](C)CN(C)C)n2)ncc1-c1cnn(C)c1
- Population Apoptotic (%) [1]: 37% and 47%
- Population Fragmented Nuclei (%) [1]: 12% and 13%
- Population Healthy Nuclei (%) [1]: 67% and 77%
- Population Hoechst High Intensity Objects (%) [1]: 0%
- Population Membrane Permeable-Phenotype (%) [1]: 3% and 2%
- Population Mitochondria Different-Phenotype (%) [1]: 1%
- Population Mitotic Cells (%) [1]: 62% and 52%
- Population Normal (%) [1]: 100%
- Population Pyknosed Nuclei (%) [1]: 20% and 9%
- Population Tubulin-Different-Phenotype (%) [1]: 11% and 3%
- Total Cell Count [1]: 185 and 222
- Population Apoptotic (%) [2]: 37% and 41%
- Population Fragmented Nuclei (%) [2]: 24% and 26%
- Population Healthy Nuclei (%) [2]: 69% and 64%
- Population Hoechst High Intensity Objects (%) [2]: 0%
- Population Membrane Permeable-Phenotype (%) [2]: 2% and 4%
- Population Mitochondria Different-Phenotype (%) [2]: 0%
- Population Mitotic Cells (%) [2]: 62% and 58%
- Population Normal (%) [2]: 99% and 100%
- Population Pyknosed Nuclei (%) [2]: 5% and 8%
- Population Tubulin-Different-Phenotype (%) [2]: 26% and 17%
- Total Cell Count [2]: 300 and 346
- Population Apoptotic (%) [3]: 50% and 40%
- Population Fragmented Nuclei (%) [3]: 9% and 11%
- Population Healthy Nuclei (%) [3]: 80% and 78%
- Population Hoechst High Intensity Objects (%) [3]: 0%
- Population Membrane Permeable-Phenotype (%) [3]: 2% and 3%
- Population Mitochondria Different-Phenotype (%) [3]: 2% and 1%
- Population Mitotic Cells (%) [3]: 50% and 60%
- Population Normal (%) [3]: 100%
- Population Pyknosed Nuclei (%) [3]: 9%
- Population Tubulin-Different-Phenotype (%) [3]: 13% and 5%
- Total Cell Count [3]: 168 and 206
- Population Apoptotic (%) [4]: 61% and 70%
- Population Fragmented Nuclei (%) [4]: 28% and 29%
- Population Healthy Nuclei (%) [4]: 67% and 65%
- Population Hoechst High Intensity Objects (%) [4]: 1% and 0%
- Population Membrane Permeable-Phenotype (%) [4]: 3% and 0%
- Population Mitochondria Different-Phenotype (%) [4]: 1% and 0%
- Population Mitotic Cells (%) [4]: 38% and 30%
- Population Normal (%) [4]: 98% and 100%
- Population Pyknosed Nuclei (%) [4]: 4% and 5%
- Population Tubulin-Different-Phenotype (%) [4]: 24% and 13%
- Total Cell Count [4]: 292 and 355
- Population Apoptotic (%) [5]: 43% and 64%
- Population Fragmented Nuclei (%) [5]: 14% and 12%
- Population Healthy Nuclei (%) [5]: 75% and 80%
- Population Hoechst High Intensity Objects (%) [5]: 0%
- Population Membrane Permeable-Phenotype (%) [5]: 0% and 1%
- Population Mitochondria Different-Phenotype (%) [5]: 0%
- Population Mitotic Cells (%) [5]: 56% and 35%
- Population Normal (%) [5]: 100%
- Population Pyknosed Nuclei (%) [5]: 9% and 6%
- Population Tubulin-Different-Phenotype (%) [5]: 8% and 1%
- Total Cell Count [5]: 170 and 205
- Population Apoptotic (%) [6]: 43% and 75%
- Population Fragmented Nuclei (%) [6]: 27% and 30%
- Population Healthy Nuclei (%) [6]: 66%
- Population Hoechst High Intensity Objects (%) [6]: 0%
- Population Membrane Permeable-Phenotype (%) [6]: 1% and 2%
- Population Mitochondria Different-Phenotype (%) [6]: 0%
- Population Mitotic Cells (%) [6]: 56% and 25%
- Population Normal (%) [6]: 100% and 99%
- Population Pyknosed Nuclei (%) [6]: 5% and 3%
- Population Tubulin-Different-Phenotype (%) [6]: 29% and 12%
- Total Cell Count [6]: 312 and 369
